Measurements taken from ChEMBL document CHEMBL4834433, “Calcitonin gene-related peptide (CGRP) receptor antagonists: Heterocyclic modification of a novel azepinone lead” (Bioorg Med Chem Lett, 2021).
In brackets after ≈: the same amount, converted by molar mass.

Legend:
Cytochrome P450 3A4 = Cytochrome P450 3A4 (Homo sapiens, UniProt P08684); test: Time dependent inhibition of CYP3A4 (unknown origin) measured after 30 mins; assay type: ADME
[1] = biological target: T1, Calcitonin gene-related peptide type 1 receptor (Homo sapiens, UniProt O60894+Q16602); test: Displacement of [125I]CGRP from human CGRP receptor in human SK-N-MC cells measured after 2 hrs by scintillation counting analysis; assay type: cell-based
[2] = Microsomal stability in rat microsomes assessed as parent compound remaining at […] measured after 10 mins; assay type: ADME, Microsome; details: read-out: Stabilty
[3] = Microsomal stability in monkey microsomes assessed as parent compound remaining at […] measured after 10 mins; assay type: ADME, Macaca mulatta, Liver, Microsome; details: rhesus monkey, read-out: Stabilty
[4] = Microsomal stability in human liver microsomes assessed as parent compound remaining at […] measured after 10 mins; assay type: ADME; details: read-out: Stabilty
[5] = Total plasma concentration in human CGRPalpha-induced migraine marmoset model at 7 mg/kg, sc measured after 15 to 105 mins; assay type: ADME, organism-based, Callithrix jacchus; details: in vivo, time 15-105 min
Method in brief: (§1)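 In anesthetized marmosets given the antagonist sc at 0 min and iv hαCGRP (10 µg/kg) at −30, +15, +60 and +105 min, total plasma levels were taken at the 15, 60 and 105 min postdose test times.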

[6] = biological target: T1, Calcitonin gene-related peptide type 1 receptor; test: Antagonist activity against human CGRP receptor in human SK-N-MC cells assessed as inhibition of CGRP-stimulated cAMP production; assay type: functional, cell-based
Callithrix jacchus [7] = test: Antimigraine activity in human CGRPalpha-induced migraine marmoset model assessed as reduction in facial blood flow at 3 mg/kg, sc administered 30 mins after CGRPalpha stimulation measured after 15 to 105 mins by laser doppler method relative to control; assay type: functional; parameters: scale not given: the % may be the effect or the level left; details: time 15-105 min
Method in brief: (§2)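 Marmosets were anesthetized. Facial blood flow was raised by iv hαCGRP (10 µg/kg) given at −30, +15, +60 and +105 min relative to sc antagonist dosing at 0 min. Blood flow was read by laser Doppler flowmetry. Inhibition of the CGRP-induced increase was expressed against the predose vehicle control response at −30 min.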

[8] = Cmax in Cynomolgus monkey at 10 mg/kg, po; assay type: ADME, organism-based, Macaca fascicularis; parameters: route oral, dose 10 mg/kg; details: in vivo
Callithrix jacchus [9] = test: Antimigraine activity in human CGRPalpha-induced migraine marmoset model assessed as reduction in facial blood flow at 7 mg/kg, sc administered 30 mins after CGRPalpha stimulation measured after 60 mins by laser doppler method relative to control; assay type: functional; parameters: scale not given: the % may be the effect or the level left; details: 1 h; method in brief: as §2
[10] = Permeability form basolateral to apical side in human Caco2 cells; assay type: ADME, cell-based; details: Caco-2, read-out: permeability
[11] = Permeability of compound at pH 7.4 by PAMPA assay; assay type: ADME; details: read-out: permeability
[12] = Permeability form apical to basolateral side in human Caco2 cells; assay type: ADME, cell-based; details: Caco-2, read-out: permeability
[13] = Cmax in rat at 10 mg/kg, po; assay type: ADME, organism-based; parameters: route oral, dose 10 mg/kg; details: in vivo
Method in brief: (§3)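 Rats received a single 10 mg/kg oral dose in 80% PEG400/10% DMAC/10% Tween 80.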

[14] = Oral bioavailability in rat at 10 mg/kg; assay type: ADME, organism-based; details: in vivo; method in brief: as §3
Callithrix jacchus [15] = test: Antimigraine activity in human CGRPalpha-induced migraine marmoset model assessed as reduction in facial blood flow at 7 mg/kg, sc administered 30 mins after CGRPalpha stimulation measured after 15 mins by laser doppler method relative to control; assay type: functional; parameters: scale not given: the % may be the effect or the level left; details: 0.25 h; method in brief: as §2
Callithrix jacchus [16] = test: Antimigraine activity in human CGRPalpha-induced migraine marmoset model assessed as reduction in facial blood flow at 7 mg/kg, sc administered 30 mins after CGRPalpha stimulation measured after 105 mins by laser doppler method relative to control; assay type: functional; parameters: scale not given: the % may be the effect or the level left; details: 1.75 h; method in brief: as §2
[17] = Total plasma concentration in human CGRPalpha-induced migraine marmoset model at 3 mg/kg, sc measured after 15 to 105 mins; assay type: ADME, organism-based, Callithrix jacchus; details: in vivo, time 15-105 min; method in brief: as §1
[18] = Fraction unbound in plasma of human CGRPalpha-induced migraine marmoset model at 7 mg/kg, sc measured after 15 to 105 mins; assay type: ADME, organism-based, Callithrix jacchus; details: time 15-105 min
[19] = Solubility in phosphate buffer at pH 7 using amorphous form of sample; assay type: physicochemical
Method in brief: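 Solubility of the amorphous solid was measured in 50 mM phosphate buffer, pH 7.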

[20] = Permeability of compound at pH 5.5 by PAMPA assay; assay type: ADME; details: read-out: permeability
Callithrix jacchus [21] = test: Antimigraine activity in human CGRPalpha-induced migraine marmoset model assessed as reduction in facial blood flow at 7 mg/kg, sc administered 30 mins after CGRPalpha stimulation measured after 15 to 105 mins by laser doppler method relative to control; assay type: functional; parameters: scale not given: the % may be the effect or the level left; details: time 15-105 min; method in brief: as §2

T1 sequence (Q16602 whole entry, one chain of several): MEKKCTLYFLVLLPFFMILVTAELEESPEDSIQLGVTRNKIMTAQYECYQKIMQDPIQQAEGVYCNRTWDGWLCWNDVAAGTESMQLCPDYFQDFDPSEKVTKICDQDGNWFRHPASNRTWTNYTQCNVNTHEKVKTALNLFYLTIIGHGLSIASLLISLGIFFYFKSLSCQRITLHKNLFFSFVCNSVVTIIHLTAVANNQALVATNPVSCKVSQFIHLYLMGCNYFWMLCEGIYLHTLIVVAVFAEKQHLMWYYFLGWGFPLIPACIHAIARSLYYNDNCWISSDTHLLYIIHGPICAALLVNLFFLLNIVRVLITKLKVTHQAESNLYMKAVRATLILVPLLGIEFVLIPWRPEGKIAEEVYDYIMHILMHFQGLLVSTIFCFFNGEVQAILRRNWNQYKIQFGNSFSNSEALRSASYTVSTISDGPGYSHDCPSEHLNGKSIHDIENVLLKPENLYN
Sequence of Cytochrome P450 3A4 (P08684 whole entry): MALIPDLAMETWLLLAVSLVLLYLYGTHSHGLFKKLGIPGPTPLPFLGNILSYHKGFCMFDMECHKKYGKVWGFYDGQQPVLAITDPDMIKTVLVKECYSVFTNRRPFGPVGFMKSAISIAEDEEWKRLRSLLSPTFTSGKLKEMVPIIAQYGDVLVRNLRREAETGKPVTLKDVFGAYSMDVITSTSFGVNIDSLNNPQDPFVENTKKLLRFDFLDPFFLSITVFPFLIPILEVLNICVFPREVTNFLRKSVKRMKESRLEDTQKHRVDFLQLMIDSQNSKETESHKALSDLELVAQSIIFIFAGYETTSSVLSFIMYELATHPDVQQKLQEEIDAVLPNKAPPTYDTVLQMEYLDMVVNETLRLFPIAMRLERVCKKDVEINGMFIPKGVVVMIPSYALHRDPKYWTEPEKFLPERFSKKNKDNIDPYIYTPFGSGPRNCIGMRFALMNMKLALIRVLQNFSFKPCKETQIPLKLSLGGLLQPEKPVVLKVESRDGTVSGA

| SMILES | Ki [1] [nM] | remaining at 10 min [2] [%] | remaining at 10 min [3] [%] | remaining at 10 min [4] [%] | Cmax [13] [nM] | also measured |
| --- | --- | --- | --- | --- | --- | --- |
| O=C(C[C@@H]1Cc2cc(Cl)c3[nH]ncc3c2CN(CC(F)(F)F)C1=O)N1CCC(N2CCc3ccccc3NC2=O)CC1 | 0.046 |  |  |  |  | IC50 (Cytochrome P450 3A4): 100 nM |
| O=C(C[C@@H]1Cc2cc(Cl)c3[nH]cnc3c2CN(CC(F)(F)F)C1=O)N1CCC(N2CCc3ccccc3NC2=O)CC1 | 0.17 | 7 | 24 | 26 |  |  |
| Cn1c(=O)[nH]c2c(Cl)cc3c(c21)CN(CC(F)(F)F)C(=O)[C@H](CC(=O)N1CCC(N2CCc4ccccc4NC2=O)CC1)C3 | 0.015 | 35 | 75 | 36 | 96 | concentration [5]: 170 nM; IC50 (Cytochrome P450 3A4): 8100 nM; IC50 [6]: 0.06 nM; Activity (Callithrix jacchus [7]): 79%; Cmax [8]: 35 nM; Activity (Callithrix jacchus [9]): 87%; Papp B→A [10]: 19.6 ×10⁻⁶ cm/s; Papp [11]: 19.2 ×10⁻⁶ cm/s; Papp A→B [12]: < 1.5 ×10⁻⁶ cm/s; bioavailability [14]: 1%; Activity (Callithrix jacchus [15]): 57%; Activity (Callithrix jacchus [16]): 85%; concentration [17]: 40 nM; fraction unbound [18]: 0.023; solubility [19]: < 1 µg/mL |
| O=C(C[C@@H]1Cc2cc(Cl)c3[nH]c(=O)[nH]c3c2CN(CC(F)(F)F)C1=O)N1CCC(N2CCc3ccccc3NC2=O)CC1 | 0.019 | 41 | 71 | 60 | 3 |  |
| O=C(C[C@@H]1Cc2cc(Cl)c3c(c2CN(CC(F)(F)F)C1=O)C(F)(F)C(=O)N3)N1CCC(n2c(=O)[nH]c3ncccc32)CC1 | 0.13 | 82 | 28 | 91 | 4 | Papp [20]: 9.9 ×10⁻⁶ cm/s; concentration [5]: 140 nM; IC50 (Cytochrome P450 3A4): > 40000 nM; Activity (Callithrix jacchus [9]): 48%; Papp B→A [10]: 25.7 ×10⁻⁶ cm/s; Papp [11]: 8.7 ×10⁻⁶ cm/s; Papp A→B [12]: < 1.5 ×10⁻⁶ cm/s; Activity (Callithrix jacchus [15]): 47%; Activity (Callithrix jacchus [16]): 56%; fraction unbound [18]: 0.054; solubility [19]: 15 µg/mL (≈ 23.9 µM) |
| O=C(C[C@@H]1Cc2cc(Cl)c3[nH]nnc3c2CN(CC(F)(F)F)C1=O)N1CCC(n2c(=O)[nH]c3ncccc32)CC1 | 0.44 | 90 | 64 | 62 |  |  |
| O=C(C[C@@H]1Cc2cc(Cl)c3[nH]c(=O)n(CC(F)(F)F)c3c2CN(CC(F)(F)F)C1=O)N1CCC(N2CCc3ccccc3NC2=O)CC1 | 0.02 | 54 | 87 | 58 | 270 | Papp [20]: 51.3 ×10⁻⁶ cm/s; concentration [5]: 80 nM; IC50 (Cytochrome P450 3A4): 8400 nM; IC50 [6]: 0.12 nM; Cmax [8]: 87 nM; Activity (Callithrix jacchus [9]): 65%; Papp B→A [10]: 2.4 ×10⁻⁶ cm/s; Papp A→B [12]: < 1.5 ×10⁻⁶ cm/s; Activity (Callithrix jacchus [15]): 26%; Activity (Callithrix jacchus [16]): 84%; fraction unbound [18]: 0.009; solubility [19]: < 1 µg/mL |
| CCn1c(=O)[nH]c2c(Cl)cc3c(c21)CN(CC(F)(F)F)C(=O)[C@H](CC(=O)N1CCC(N2CCc4ccccc4NC2=O)CC1)C3 | 0.014 | 22 | 59 | 44 | 230 | IC50 [6]: 0.09 nM; Cmax [8]: 230 nM; Activity (Callithrix jacchus [21]): 67% |
| N#Cc1c[nH]c2c(Cl)cc3c(c12)CN(CC(F)(F)F)C(=O)[C@H](CC(=O)N1CCC(n2c(=O)[nH]c4ncccc42)CC1)C3 | 0.06 | 40 | 7 | 40 |  |  |
| O=C(C[C@@H]1Cc2cc(Cl)c3[nH]c(=O)oc3c2CN(CC(F)(F)F)C1=O)N1CCC(n2c(=O)[nH]c3ncccc32)CC1 | 0.12 | 64 | 63 | 49 | 36 |  |
| O=C(C[C@@H]1Cc2cc(Cl)c3c(c2CN(CC(F)(F)F)C1=O)C(F)(F)C(=O)N3)N1CCC(N2CCc3ccccc3NC2=O)CC1 | 0.069 | 35 | 8.1 | 22 | 480 |  |
| Cn1c(=O)[nH]c2c(Cl)cc3c(c21)CN(CC(F)(F)F)C(=O)[C@H](CC(=O)N1CCC(N2CCc4ncccc4NC2=O)CC1)C3 | 0.043 | 56 | 100 | 73 | 11 |  |
| O=C(C[C@@H]1Cc2cc(Cl)c3[nH]ccc3c2CN(CC(F)(F)F)C1=O)N1CCC(N2CCc3ccccc3NC2=O)CC1 | 0.85 | 0.8 | 1.6 | 0.9 |  |  |
| N#Cc1c[nH]c2c(Cl)cc3c(c12)CN(CC(F)(F)F)C(=O)[C@H](CC(=O)N1CCC(N2CCc4ccccc4NC2=O)CC1)C3 | 0.06 | 11 | 26 | 38 |  |  |
| O=C(C[C@@H]1Cc2cc(Cl)c3[nH]c(=O)n(CC(F)(F)F)c3c2CN(CC(F)(F)F)C1=O)N1CCC(n2c(=O)[nH]c3ncccc32)CC1 | 0.026 | 90 | 41 | 90 | 3 | Papp [20]: 2.8 ×10⁻⁶ cm/s; Papp B→A [10]: 16.5 ×10⁻⁶ cm/s; Papp [11]: 2.3 ×10⁻⁶ cm/s; Papp A→B [12]: < 1.5 ×10⁻⁶ cm/s; solubility [19]: < 1 µg/mL |
| NC(=O)c1c[nH]c2c(Cl)cc3c(c12)CN(CC(F)(F)F)C(=O)[C@H](CC(=O)N1CCC(n2c(=O)[nH]c4ncccc42)CC1)C3 | 0.4 | 80 | 70 | 80 |  |  |
